Sampled rows, rich in hits. Any-hit rate of the full collection: about 2.3%.
CHT block = inhibitors of human choline transporter CHT | AID 488975 | CHT-expressing cells, membrane potential dye, choline response; stronger effect = lower value | Q9GZV3 | B-score at 10 µM | hit rate 0.86% among 310,000;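 active = B-score over 3 SD under the library average, and starting fluorescence ratio not unusually high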;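 also: choline stimulus applied at its EC90 after an EC20 pre-addition; B-score computed on integrated fluorescence ratio after choline addition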
GalR3 antag = antagonists of human GalR3 | inhibition, % at 3 µM | hit rate 0.44% among 360,000 | HEK293 GalR3-CNG cAMP membrane potential fluorescence; galR3 body fused to GalR1 C-terminus;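 active = inhibition above the screen-wide average plus 3 SD, cut at about 13% in these data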;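 also: forskolin and galanin both at EC90 stimulate the cells; cAMP rise reported by CNG channel membrane potential dye signal; 0% = forskolin plus galanin with DMSO and 100% = forskolin alone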
NR2E3 ag-1 = agonists of human nuclear receptor NR2E3; Q9Y5X4; GST-NR2E3/biotin-RetCOR TR-FRET, 1536-well; inhibition of corepressor binding, % at 4.78 µM; hit rate 0.12% among 320,000;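 active = percent inhibition above the cutoff of mean plus 3 SD of all tested compounds, set per screening campaign, cut at about 20% in these data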;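 also: 0% = DMSO wells and 100% = biotin wells as full block of FRET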
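system = GST-tagged NR2E3 plus biotinylated RetCOR corepressor | input = 1.35 nM GST-NR2E3 | also added = 7 nM biotin-RetCOR | schedule = 5 h incubation at 4 °C | measured by = TR-FRET with europium anti-GST and streptavidin-D2, 340 nm excitation | read-out = percent loss of FRET ratio relative to control wells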
CHT PAM = allosterically activates the human high affinity choline transporter; CHT-expressing cells, membrane potential dye, choline EC20; stronger effect = higher value; LV-AA mutant CHT in HEK293 cells; Q9GZV3; B-score at 10 µM; hit rate 0.49% among 310,000; AID 488977;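 active = initial fluorescence not abnormally high and integrated response B-score, plate-corrected, over 3 SD above library mean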
NR2E3 ag-2 = human photoreceptor-specific nuclear receptor agonism | Q9Y5X4 | hit rate 0.35% among 360,000 | inhibition of corepressor binding, % at 3.98 µM | CHO-S Gal4-NCOR/VP16-NR2E3 two-hybrid, luciferase | AID 602229;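 active = inhibition above the mean of all tested compounds plus 3 SD, cut at about 70% in these data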;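 also: 0% = DMSO with NR2E3 transfected cells and 100% = cells lacking NR2E3 construct; higher means lower luciferase signal from less NR2E3 corepressor binding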
NR2F2 inh = blocks human COUP-TFII nuclear receptor | P24468 | HEK293T NGFI-A luciferase reporter, luminescence | inhibition, % at 8.6 µM | hit rate 0.7% among 370,000 | AID 686940;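 active = inhibition above a per-plate cutoff, mean inhibition of test wells between control levels plus 3 SD, cut at about 38% in these data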;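 also: cells cotransfected with COUP-TFII expression vector driving the NGFI-A reporter; 0% = median of COUP-TF2 test wells and 100% = reporter-only cells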
Target sequence (P24468 whole entry, looked up): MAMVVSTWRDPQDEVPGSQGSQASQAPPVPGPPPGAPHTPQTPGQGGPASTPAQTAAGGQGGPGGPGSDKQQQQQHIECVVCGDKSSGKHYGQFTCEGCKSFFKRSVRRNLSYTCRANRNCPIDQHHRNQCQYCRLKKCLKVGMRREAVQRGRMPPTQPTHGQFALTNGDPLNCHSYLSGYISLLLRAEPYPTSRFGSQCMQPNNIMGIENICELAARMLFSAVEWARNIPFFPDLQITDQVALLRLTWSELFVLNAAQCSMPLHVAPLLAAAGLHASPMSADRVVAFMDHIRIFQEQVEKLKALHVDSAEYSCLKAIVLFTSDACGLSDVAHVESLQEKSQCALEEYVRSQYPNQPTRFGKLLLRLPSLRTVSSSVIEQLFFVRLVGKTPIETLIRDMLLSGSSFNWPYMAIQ
CHT act confirm = confirmation of human choline transporter (CHT) activators; shares compounds with CHT PAM; CHT-expressing cells, membrane potential dye fluorescence (FDSS); % of choline EC20–EC90 response window; HEK293 expressing CHT LV-AA mutant; choline added at its EC20; activation, % at 10 µM; hit rate 91% among 2,500; AID 504833;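 active = primary screen active, with duplicate mean activation above negative control mean plus 3 SD, cut at about 11% in these data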
HEK293 MP dye = counter-screen for CHT activators: effect in parental HEK293 cells; shares compounds with CHT PAM; membrane potential dye fluorescence (FDSS); measured after EC20 choline addition; ratio readout change at 10 µM, hits read low; hit rate 62% among 2,500; AID 623908;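 active = duplicate-averaged ratio beyond 3 SD from buffer wells, up or down, though filed actives are nearly all decreases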
Active calls of the source: *; i = inactive; . = no result shown.

SMILES	CHT block	GalR3 antag	NR2E3 ag-1	CHT PAM	NR2E3 ag-2	NR2F2 inh	CHT act confirm	HEK293 MP dye
CC(c1ccccc1)n1cc(C(=O)N2CCCN(Cc3ccccc3)CC2)nn1 (stereo not given)	.	.	.	.	.	16	.	.
CC1(C)Cc2c(C#N)c(OCC(=O)c3ccc(Cl)cc3)nc(-c3ccco3)c2CO1	i	-2	-2	13*	-21	-3	9	i
O=C(c1ccccc1)c1cc([N+](=O)[O-])ccc1N1CCOCC1	i	1	0	i	-6	-9	57*	i
Cc1nn(S(=O)(=O)c2ccccc2)c(C)c1Sc1ccc([N+](=O)[O-])cc1	i	-9	-1	8*	-6	-5	29*	i
CC1(C)Cc2c(sc3nc4n(c(=N)c23)CCC4)CO1	i	0	0	8.5*	-8	5	50*	-63*
CC(=O)N/N=C/c1cc(C(C)(C)C)cc(/C=N/NC(C)=O)c1O	i	-5	-3	8.4*	-1	16	64*	-50*
O=C(NCc1ccc(C(=O)NC2CCCC2)cc1)c1cccc(Br)c1	.	.	.	.	.	-8	.	.
Cc1cccc2cc3c(N)c(C(=O)N4CCc5ccccc54)sc3nc12	i	-4	3	i	-79	2	26*	i
CCOC(=O)c1cn(CC2CC2)c2cc(F)c(F)cc2c1=O	i	-5	1	8.2*	-13	-3	59*	-67*
CN1CCN(c2ccc(S(=O)(=O)N3CCCCC3)cc2NC(=O)c2ccc(C#N)cc2)CC1	i	-6	1	i	6	8	2	i
COc1ccc(-c2cn3c(n2)CCC3)cc1	i	-4	-3	7.4*	-80	-45	51*	-47*
Cc1cc(N2CCOc3ccccc32)nc2ccccc12	.	.	.	.	.	6	.	.
Cc1ccc2c(COC(=O)c3ccccc3F)cc(=O)oc2c1	i	-9	3	i	-2	3	.	.
O=C1CCC([N+](=O)[O-])C(c2ccc(Cl)c([N+](=O)[O-])c2)N1 (stereo not given)	i	-2	0	i	-1	11	.	.
Cc1cccc(C)c1NC(=O)[C@@H]1CC(=O)O[C@@H]1c1ccccc1	.	.	.	.	.	-9	.	.
CCN1CCN(c2nc3ccccn3c(=O)c2C=O)CC1	i	-1	1	i	2	-1	57*	-51*
c1cc(N2CCCCC2)nc(N2CCCCC2)n1	.	3	.	.	-19	5	.	.
COc1ccc(C(=O)c2c(N)sc3c2CCN(C)C3)cc1	i	-9	-2	8.3*	-26	6	41*	-53*
Cc1ccc(S(=O)(=O)N2CCN(C(=O)COC(=O)c3oc4ccccc4c3C)CC2)cc1	i	-1	0	i	4	7	.	.
CCOC(=O)c1ccc2[nH]c3c(c2c1)CN(C)CC3	i	.	-1	6.8*	-38	5	32*	-43*
C/C(C=NNC(=O)CSc1nc2ccccc2n1C)=C\c1ccccc1	.	.	.	.	.	-27	.	.
CCCCC(c1nnnn1C1CCCC1)N1CCN(C2CCCC2)CC1 (stereo not given)	i	-4	-2	6.6*	-30	-4	43*	i
CC(=O)c1cc(-c2ccc(-c3ccccc3)c(F)c2)c(=O)n2c1CCC2	.	.	.	.	.	5	.	.
Cc1ccc2ccc[n+](Cc3ccccc3)c2c1	i	-1	1	7.9*	-25	10	90*	-81*
CC(C)CN1C(=O)[C@@]2(CC(=O)N(C)C2c2ccccc2)c2cc(-n3cc(CCc4ccccc4)nn3)ccc21 (stereo not given in full)	.	.	.	.	.	-34	.	.
SMILES	CHT block	GalR3 antag	NR2E3 ag-1	CHT PAM	NR2E3 ag-2	NR2F2 inh	CHT act confirm	HEK293 MP dye
CCCCc1c(CCC)c(=N)c2ccccc2n1C	i	-7	1	9.4*	-17	14	65*	-26*
COC(=O)c1ccc(-n2c(C)cc(C(=O)CSc3ccc(NC(C)=O)cc3)c2C)cc1	i	-7	0	i	-2	24	.	.
Cc1ccc(C(=O)N2CCc3cc4c(cc3C2C)OCCCO4)cc1 (stereo not given)	i	-8	0	i	17	-7	.	.
CCN(CC)C(=O)O[C@H]1CC[C@@]23CCCN2C(=O)CCC[C@H]3C1	.	.	.	.	.	-8	.	.
CCCc1ccc(Oc2c(-c3ccc(O)c(C)c3O)n[nH]c2C)cc1	i	4	-2	i	15	19	.	.
COCC#Cc1ccc(CC[C@H]2O[C@H]3CC[C@H](CO)O[C@H]3C[C@H]2n2cc(C(C)(C)O)nn2)cc1	.	.	.	.	.	-4	.	.
CSc1ccc(CN2C(=O)C(C)Oc3c(C(C)=O)cccc32)cc1 (stereo not given)	.	-8	.	.	2	-2	.	.
Cc1cccc(C(=O)Nc2scc(-c3ccc(Br)cc3)c2C(=O)O)c1	i	2	0	i	-14	-7	.	.
O=C1c2cc([N+](=O)[O-])ccc2-c2ncccc21	i	-5	0	7*	12	-14	63*	-41*
COc1ccc(OC)c(NS(=O)(=O)c2ccc(N3CCCC3=O)cc2)c1	i	-8	6	9.1*	5	-54	37*	i
CCOc1cc(/C=C/c2cccc[n+]2C)ccc1O	i	-8	-1	6.9*	11	3	48*	-31*
CN(Cc1ccccc1)c1ccc(S(=O)(=O)N2CCC(C(=O)O)CC2)cc1[N+](=O)[O-]	i	-9	1	i	10	3	.	.
COc1ccc(C(=O)C2CCCN(Cc3cccn3-c3ccccn3)C2)c(OC)c1 (stereo not given)	i	-10	2	i	-28	3	.	.
CC(C)(C)OC(=O)C1[C@H](O)C=CC[C@H]1S(=O)c1ccccc1 (stereo not given in full)	.	.	.	.	.	-20	.	.
CCC1=[N+](C)c2cccc3cccc(c23)N1C	i	2	0	9.6*	6	2	71*	-86*
COc1ccc(OC[C@@H](O)CN2CCC(C(O)(c3ccccc3)c3ccccc3)CC2)cc1	.	.	.	.	.	3	.	.
COc1ccc2sc(C)[n+](C)c2c1	i	-9	0	11*	-25	4	39*	-30*

From PubChem BioAssay
